Bioassay records (PubChem BioAssay)
A selection: hits, their analogues and other compounds. The true share with any hit is near 3.9%.
OX1R antag-1: antagonists of human orexin 1 receptor; O43613; CHO/OX1R cells, Fluo-8 calcium fluorescence, orexin A; inhibition, % at 5 µM; 330,000 compounds, 0.43% hits;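 active means inhibition above its plate's threshold, mean inhibition of all tested compounds on the plate plus 3 SD, cut at about 37% in these data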;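 further: 0% = orexin A challenge wells and 100% = SB-334867-A antagonist wells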
Target sequence (O43613 whole entry, looked up): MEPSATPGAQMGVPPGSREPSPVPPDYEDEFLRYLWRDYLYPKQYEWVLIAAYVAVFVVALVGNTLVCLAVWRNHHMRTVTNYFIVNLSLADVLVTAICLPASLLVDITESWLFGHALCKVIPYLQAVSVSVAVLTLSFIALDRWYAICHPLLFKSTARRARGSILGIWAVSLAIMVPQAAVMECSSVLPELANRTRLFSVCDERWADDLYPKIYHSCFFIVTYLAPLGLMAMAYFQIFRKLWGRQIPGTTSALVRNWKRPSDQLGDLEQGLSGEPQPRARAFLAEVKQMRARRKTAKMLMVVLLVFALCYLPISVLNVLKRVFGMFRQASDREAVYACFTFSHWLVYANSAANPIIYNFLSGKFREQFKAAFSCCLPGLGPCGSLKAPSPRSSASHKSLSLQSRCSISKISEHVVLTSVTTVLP
TAAR1 agonist: human TAAR1 agonism. activation, % at 3 µM. 360,000 compounds, 0.99% hits. CHO RD-HGA16 TAAR1, Fluo-8 calcium fluorescence; vehicle wells 0%, saturating PEA agonist 100%. AID 624467;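 active means activation above the mean activation of all test compounds in the run plus 3 SD, cut at about 38% in these data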
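System: CHO-derived RD-HGA16 cells with stable Gα16 and human TAAR1. Times: 17-24 h plating, Fluo-8 75 min 37 °C, 30 min RT. Measured by: calcium-sensitive Fluo-8 signal, excitation 470-495, emission 515-575 nm. Read-out basis: % activation relative to PEA EC100 response. Control set: DMSO and PEA EC100. Repeats: no replicates (n 1).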
TAAR1 antag: human TAAR1 antagonism | inhibition, % at 3 µM | AID 624466 | CHO RD-HGA16 TAAR1, Fluo-8 calcium fluorescence, antagonist | Q96RJ0 | 360,000 compounds, 1.5% hits;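 active means inhibition above a per-plate cutoff, the mean inhibition of test compounds on that plate plus 3 SD, cut at about 49% in these data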;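 further: 0% = DMSO plus EC80 beta-PEA response and 100% = DMSO alone without agonist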
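Assay system: RD-HGA16 CHO cells with stable hTAAR1 and Gα16 / Reagent: EC80 β-phenethylamine stimulus / Doses: 3 µM, single point / Timing: dye loading 75 min at 37 °C, then 30 min room temperature / Measured by: Fluo-8 intracellular calcium dye fluorescence, real-time kinetic reads / Controls: vehicle wells and EC80 agonist wells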
CHO parental Ca: counter-screen: ATP calcium response change in parental CHO cells; AID 463079; 330,000 compounds, 0.63% hits; parental CHO-K1, ATP-induced calcium, Fluo-8 fluorescence; inhibition, % at 5.6 µM;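 active means inhibition above that plate's mean sample inhibition plus 3 SD, cut at about 26% in these data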;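 further: 0% = ATP-challenged DMSO wells and 100% = DMSO wells without ATP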
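Test system: untransfected parental CHO cell line; also added: ATP stimulus; dosing: 5.6 µM, single dose; signal: calcium-sensitive Fluo-8 fluorescence; measure: percent inhibition of ATP-evoked calcium rise, normalized to controls; benchmarks: low control ATP plus DMSO, high control DMSO only; replication: one well per compound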
OX1R antag-2: blocks the human orexin 1 receptor; AID 485270; O43613; inhibition, % at 6.6 µM; 330,000 compounds, 1.8% hits; OX1R-expressing cells, FRET antagonist read-out; in the data active means inhibition mostly above about 38%, no sharp cut-off; inactive means mostly below about 40%;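 further: 0% = agonist challenge alone and 100% = reference antagonist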
Starred values were filed as active, the others as inactive; / = no result shown.

SMILES | OX1R antag-1 | TAAR1 agonist | TAAR1 antag | CHO parental Ca | OX1R antag-2
NC1=NC[C@H](Cc2ccc(O)cc2)N1CCCCC1CCCCC1 | -7 | 9 | -2 | -6 | 23
O=C1N[C@@H](Cc2ccccc2)COC(=O)[C@@H](Cc2ccc(F)cc2)C/C=C\C[C@@H]1CC(=O)N(CCO)Cc1ccccc1 | 34 | 28 | 54* | -4 | 24
Cc1ccccc1CN(c1ccc(C(=O)N2CCc3ccccc3C2)cc1)S(C)(=O)=O | -21 | 23 | 51* | -9 | 20
OC(COc1ccc(Cl)cc1)CN1CCC(Cc2ccccc2)CC1 (centres undefined) | -4 | 41* | 8 | -7 | 11
CC1=CC2C3C(=O)N(c4ccccc4)C(=O)C3C1C(=O)C2(O)C(C)C (centres undefined) | / | 1 | -22 | / | /
COc1cc(CN2CCC(C(=O)NC(c3ccccc3)c3ccsc3)CC2)cc(OC)c1 (centres undefined) | / | 44* | 2 | / | /
CC(C)CNC(=S)N1CCC(c2nc(-c3ccc(F)cc3)no2)CC1 | 19 | -1 | 23 | 48* | 21
O=C(NNc1ccccc1)OCc1ccccc1 | / | 6 | -1 | / | /
COC(=O)c1cc(N/C(N)=N/c2nc(C)cc(C)n2)cc(C(=O)OC)c1 | / | 1 | -2 | / | /
COc1cc(-c2csc(N3CCOCC3)n2)cc(OC)c1OC | -20 | 6 | 9 | -10 | 22
O=C(OC1Cn2c(=O)ccc(=O)n2C1)c1ccc([N+](=O)[O-])cc1 | -10 | 2 | 6 | -5 | 45*
Cc1ccc2c(c1)c(N=O)c(O)n2Cc1ccc(Cl)cc1 | -2 | 2 | -22 | 36* | 6
CCn1c(=O)c(C(=O)NNC(=O)c2ccccc2)c(O)c2ccccc21 | -12 | 38* | -1 | -6 | 53
O=[N+]([O-])c1ccc(OS(=O)(=O)Cc2ccccc2)cc1 | -14 | 3 | 0 | -6 | 14
CC(C)C(NCC(=O)Nc1ccccc1C(=O)NC1CC1)c1ccccc1 (centres undefined) | 16 | 7 | 15 | -12 | 43*
Cc1ccc2nc(SCC(=O)c3ccc(Cl)s3)[nH]c2c1 | -21 | 12 | 7 | -17 | 56*
CCCCn1nnc(NC(=O)c2ccc([N+](=O)[O-])cc2Cl)n1 | -15 | 5 | -28 | -3 | 64*
C/C(Cn1nnc([N+](=O)[O-])n1)=N\NC(=O)c1ccccc1 | 2 | 1 | -27 | -17 | 32*
O=C(NCc1ccccn1)C1CCCN(S(=O)(=O)c2cccc3nsnc23)C1 (centres undefined) | -21 | 0 | 11 | -4 | 121*
CC(C)C(C(=O)NCc1ccccc1)N1CCN(CCN2CCOCC2)CC1 (centres undefined) | / | 0 | -11 | / | /
Cc1c(Cl)cnc(NC(=O)COC(=O)c2ccc([N+](=O)[O-])s2)c1Cl | -20 | 0 | 5 | -14 | 63*
Cc1cc2c(cc1C)-n1nnnc1C(N(Cc1ccccc1)Cc1ccccc1)C(=O)N2 (centres undefined) | / | 2 | -22 | / | /
O=C(COc1ccccc1)Nc1nc2cc3c(cc2s1)OCCO3 | 2 | 0 | 6 | 5 | 14
O=C(Nc1cccnc1)C1CCCN(S(=O)(=O)c2cccc3nsnc23)C1 (centres undefined) | -19 | 5 | 12 | 15 | 58*
O=C1c2[nH]nc(-c3ccccc3)c2C(c2cccc(C(F)(F)F)c2)N1c1ccccc1 (centres undefined) | / | 0 | -61 | / | /
SMILES | OX1R antag-1 | TAAR1 agonist | TAAR1 antag | CHO parental Ca | OX1R antag-2
O=C(NCc1nnnn1-c1ccc(F)cc1)c1ccc([N+](=O)[O-])o1 | -3 | 0 | -13 | 4 | 54*
Cc1sc2ncnc(NCC(C)(C)N3CCOCC3)c2c1C | 31 | 6 | 9 | 32 | 82*
O=C(Nc1ccnn1C1CCN(Cc2ccc(CO)o2)CC1)c1cccc(F)c1 | / | 0 | -16 | / | /
CCOC(=O)[C@@H](C)NS(=O)(=O)N(Cc1ccccc1)[C@H](C(=O)OC)C(C)C | -10 | 2 | 7 | -15 | 10
C=CCSc1nc(N)c2c(C)c(C)sc2n1 | -13 | 3 | 9 | -13 | 46*
Cc1ccc(OCCSc2nc3ccccc3n2CC(=O)O)cc1C | -4 | 0 | 2 | -12 | 43*
Cc1noc(C)c1-c1ccc(C(=O)NCc2cccc(Cl)c2)c2occc12 | / | 1 | 25 | / | /
Cc1nn(C)c(C(=O)NNC(=S)NCc2ccco2)c1Cl | -6 | 1 | -3 | 3 | 16
COc1cc(SC)ccc1C(=O)NCCOc1ccc(Cl)cc1 | -22 | 7 | 0 | -17 | 19
